Test results published in ChEMBL document CHEMBL4602735, “Discovery of (1H-Pyrazolo[3,4-c]pyridin-5-yl)sulfonamide Analogues as Hepatitis B Virus Capsid Assembly Modulators by Conformation Constraint” (J Med Chem, 2020).
≈ marks a conversion by molar mass, not a printed value.

Legend:
Hepatitis B virus [1] = assay: Antiviral activity against HBV infected in human HepAD38 cells assessed as reduction in viral DNA levels incubated for 6 days by PCR analysis; assay type: functional, organism-based; conditions: HePAD38, 144 h
[2] = Cytotoxicity in human HepAD38 cells assessed as induction of cell killing; assay type: cell-based
[3] = Selectivity index, ratio of CC50 for cytotoxicity in human HepAD38 cells assessed as induction of cell killing to EC50 for antiviral activity against HBV infected in human HepAD38 cells assessed as reduction in viral DNA levels incubated for 6 days by PCR analysis; assay type: toxicity, cell-based; conditions: read-out: Ratio CC50/EC50
Hepatitis B virus [4] = assay: Antiviral activity against HBV infected in human HepG2.A64 cells containing reverse transcriptase L180M/T184L/M204V mutant assessed as reduction in viral replication incubated for 6 days by PCR analysis; assay type: functional, organism-based; conditions: HepG2.A64, 144 h
Procedure, shortened: (§1)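 Wild-type HBV replication measured in HepAD38 and HepG2.2.15 cells, lamivudine/entecavir-resistant HBV in HepG2.A64 cells (rtL180M+rtT184L+rtM204V) and multidrug-resistant HBV in HepG2.1403F cells (rtL180M+rtM204V+rtS202G+rtN236T). Read-out is reduction of HBV DNA. EC50 is reported as mean ± SD.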

[5] = Cytotoxicity in human HepG2 cells assessed as induction of cell killing; assay type: cell-based
Hepatitis B virus [6] = assay: Antiviral activity against multidrug-resistant HBV infected in human HepG2.1403F cells assessed as reduction in viral replication incubated for 6 days by PCR analysis; assay type: functional, organism-based; conditions: 144 h; procedure, shortened: as §1
[7] = Solubility in pH 6.8 phosphate buffer at 1 mg at 25 degC by HPLC analysis; assay type: physicochemical; conditions: BLD = below limit of detection
Procedure, shortened: (§2)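 Solubility determined in water or 0.067 M phosphate buffer at pH 5.8, 6.8 and 7.4. Values are reported in mg/mL; ND means below the detection limit.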

[8] = Solubility in water at 1 mg at 25 degC by HPLC analysis; assay type: physicochemical; procedure, shortened: as §2

| EC50 (Hepatitis B virus [1]) [µM] | SMILES | CC50 [2] [µM] | selectivity ratio at 144 h [3] | further results |
| --- | --- | --- | --- | --- |
| 0.29 | O=S(=O)(c1ccc2c(c1)c(Nc1ccc(F)c(C(F)(F)F)c1)nn2C1CC1)N1CCOCC1 | 8.42 | 29 | – |
| > 10 | O=S(=O)(c1ccc2c(c1)c(NC1CCCC1)nn2C1CC1)N1CCC(O)CC1 | > 100 | – | – |
| > 10 | O=S(=O)(c1ccc2c(c1)c(Oc1ccc(F)c(Cl)c1)nn2C1CC1)N1CCC(O)CC1 | 75 | < 7.5 | – |
| 2.1 | O=S(=O)(c1ccc2c(c1)c(Nc1ccc(F)cc1)nn2C1CC1)N1CCC(O)C1 (stereo not given) | 60 | 28 | – |
| 0.045 | Cc1cc(Nc2nn(C3CC3)c3ccc(S(=O)(=O)N4C[C@@H]5C[C@H]4CO5)cc23)ccc1F | 19 | 422 | – |
| 0.33 | O=C1CCN(S(=O)(=O)c2ccc3c(c2)c(Nc2ccc(F)cc2)nn3C2CC2)CC1 | 14.2 | 43 | – |
| > 10 | CC(C)n1nc(Nc2ccc(F)cc2)c2cc(S(=O)(=O)N3CCC(O)CC3)ccc21 | – | – | – |
| 1.38 | Cn1nc(Nc2ccc(F)c(Cl)c2)c2cc(S(=O)(=O)N3CCC(O)CC3)ccc21 | > 100 | > 72 | – |
| > 20 | Cc1cc(Nc2nn(C3CC3)c3ccc(S(=O)(=O)N4CCC(O)CC4)cc23)ccn1 | 46.6 | < 23 | – |
| 4 | O=S(=O)(c1ccc2c(c1)c(Nc1ccc(F)cc1Cl)nn2C1CC1)N1CCC(O)CC1 | > 100 | > 25 | – |
| 0.25 | O=S(=O)(c1cc2c(Nc3ccc(F)c(F)c3)nn(C3CC3)c2cn1)N1CCC(O)CC1 | > 100 | > 400 | – |
| > 10 | O=S(=O)(c1ccc2c(c1)c(NCc1ccc(F)cc1)nn2C1CC1)N1CCC(O)CC1 | – | – | – |
| 0.22 | O=S(=O)(c1ccc2c(c1)c(Nc1ccc(F)c(F)c1)nn2C1CC1)N1CCOCC1 | > 100 | > 454 | – |
| 0.25 | O=S(=O)(c1ccc2c(c1)c(Nc1ccc(F)cc1)nn2C1CC1)N1CCCC(O)C1 (stereo not given) | 19.1 | 76.2 | – |
| > 10 | O=S(=O)(c1ccc2c(c1)c(NCc1ccccc1)nn2C1CC1)N1CCC(O)CC1 | – | – | – |
| 0.19 | O=S(=O)(c1ccc2c(c1)c(Nc1ccc(F)c(Cl)c1)nn2C1CC1)N1CCC(O)CC1 | 18.3 | 96 | – |
| > 20 | O=S(=O)(c1cnc2c(c1)c(Nc1cc(F)c(F)c(F)c1)nn2C1CC1)N1CCC(O)CC1 | – | – | – |
| 0.74 | O=S(=O)(c1ccc2c(c1)c(Nc1ccccc1)nn2C1CC1)N1CCC(O)CC1 | 32.2 | 44 | – |
| 1.15 | Cc1cc(F)ccc1Nc1nn(C2CC2)c2ccc(S(=O)(=O)N3CCC(O)CC3)cc12 | > 100 | > 87 | – |

| EC50 (Hepatitis B virus [1]) [µM] | SMILES | CC50 [2] [µM] | selectivity ratio at 144 h [3] | further results |
| --- | --- | --- | --- | --- |
| > 10 | Cc1cc(Nc2nn(C3CC3)c3ccc(S(=O)(=O)N4CCC(O)CC4)cc23)ncc1F | – | – | – |
| 0.22 | O=S(=O)(c1cc2c(Nc3ccc(F)c(F)c3)nn(C3CC3)c2cn1)N1CCOCC1 | > 100 | > 454 | – |
| 0.22 to 5 | Cc1ccc(Nc2nn(C3CC3)c3ccc(S(=O)(=O)N4CCC(O)CC4)cc23)cc1 | – | – | – |
| > 10 | O=S(=O)(c1ccc2c(c1)c(NC1CCCCC1)nn2C1CC1)N1CCC(O)CC1 | 100 | < 10 | – |
| 0.21 | Cc1cc(Nc2nn(C3CC3)c3cc(F)c(S(=O)(=O)N4CCOCC4)cc23)ccc1F | > 100 | – | – |
| > 10 | CN(c1ccc(F)c(Cl)c1)c1nn(C2CC2)c2ccc(S(=O)(=O)N3CCC(O)CC3)cc12 | > 100 | – | – |
| 0.13 | O=S(=O)(c1cc2c(Nc3cc(F)c(F)c(F)c3)nn(C3CC3)c2cc1F)N1CCC(O)CC1 | > 100 | > 769 | – |
| > 10 | O=C(O)C1CCN(S(=O)(=O)c2ccc3c(c2)c(Nc2ccc(F)cc2)nn3C2CC2)C1 (stereo not given) | > 100 | – | – |
| 0.41 | Cc1cc(Nc2nn(CCF)c3ccc(S(=O)(=O)N4CCOCC4)cc23)ccc1F | > 100 | > 244 | – |
| > 5 | O=S(=O)(c1ccc2c(n1)c(Nc1cc(F)c(F)c(F)c1)nn2C1CC1)N1CCC(O)CC1 | – | – | – |
| > 10 | Cc1cc(Nc2nn(C(F)F)c3ccc(S(=O)(=O)N4CCOCC4)cc23)ccc1F | > 100 | – | – |
| 0.12 | O=S(=O)(c1ccc2c(c1)c(Nc1ccc(F)c(C(F)F)c1)nn2C1CC1)N1CCOCC1 | 50 | 417 | – |
| 0.24 | O=S(=O)(c1cc2c(Nc3cc(F)c(F)c(F)c3)nn(C3CC3)c2cn1)N1CCC(O)CC1 | > 100 | > 417 | – |
| 3.14 | O=S(=O)(c1ccc2c(c1)c(Nc1ccc(Cl)cc1)nn2C1CC1)N1CCC(O)CC1 | 6.9 | 2.2 | – |
| 0.29 | Cc1cc(Nc2n[nH]c3ccc(S(=O)(=O)N4CCOCC4)cc23)ccc1F | 50 | 172 | – |
| 6 | O=S(=O)(c1ccc2c(c1)c(Nc1ccc(F)c(C(F)(F)F)c1)nn2C1CC1)N1CCC(O)CC1 | 7.52 | 1.3 | – |
| > 10 | O=S(=O)(c1ccc2c(c1)c(Nc1ccc(F)cn1)nn2C1CC1)N1CCC(O)CC1 | – | – | – |
| 0.22 | O=S(=O)(c1ccc2c(c1)c(Nc1ccc(F)cc1)nn2C1CC1)N1CCC(O)CC1 | > 100 | > 455 | – |
| 2 | O=S(=O)(c1cc(F)c2c(c1)c(Nc1cc(F)c(F)c(F)c1)nn2C1CC1)N1CCC(O)CC1 | > 100 | > 50 | – |

| EC50 (Hepatitis B virus [1]) [µM] | SMILES | CC50 [2] [µM] | selectivity ratio at 144 h [3] | further results |
| --- | --- | --- | --- | --- |
| 8 | O=S(=O)(c1ccc2c(c1)c(Nc1ccc(F)cc1)nn2C1CCC1)N1CCC(O)CC1 | 10.8 | 1.3 | – |
| 1.1 | O=S(=O)(c1ccc2c(c1)c(Nc1ccc(F)cc1)nn2C1CC1)N1CCC(CO)CC1 | 24.8 | 23 | – |
| 0.24 | Cc1cc(Nc2nn(CC(F)(F)F)c3ccc(S(=O)(=O)N4CCOCC4)cc23)ccc1F | > 100 | > 417 | – |
| – | CC(=O)O.Cc1cc(Nc2nn(C3CC3)c3cnc(S(=O)(=O)N4CCC(OC(=O)CN(C)C)CC4)cc23)ccc1F | – | – | solubility [7]: Bld; solubility [8]: 1110 µg/mL |
| 0.34 | O=S(=O)(c1cc2c(Nc3ccc(F)c(C(F)(F)F)c3)nn(C3CC3)c2cn1)N1CCOCC1 | > 100 | > 294 | – |
| > 10 | O=S(=O)(c1ccc2c(c1)c(Nc1ccc(F)cc1)nn2C1COC1)N1CCC(O)CC1 | – | – | – |
| > 20 | O=S(=O)(c1ccc2c(c(Nc3cc(F)c(F)c(F)c3)nn2C2CC2)c1F)N1CCC(O)CC1 | > 100 | – | – |
| 0.23 | O=S(=O)(c1cc2c(Nc3ccc(F)c(C(F)F)c3)nn(C3CC3)c2cn1)N1CCOCC1 | > 100 | > 435 | – |
| 0.29 | O=S(=O)(c1ccc2c(c1)c(Nc1ccc(F)c(C(F)F)c1)nn2C1CC1)N1CCC(O)CC1 | 13.6 | 47 | – |
| 0.43 | O=S(=O)(c1ccc2c(c1)c(Nc1ccc(F)cc1)nn2C1CC1)N1CCOCC1 | > 100 | > 232 | – |
| 0.23 | Cc1cc(Nc2nn(CC(F)F)c3ccc(S(=O)(=O)N4CCOCC4)cc23)ccc1F | > 100 | > 435 | – |
| 0.68 | O=S(=O)(c1ccc2c(c1)c(Nc1ccc(F)c(C3CC3)c1)nn2C1CC1)N1CCC(O)CC1 | 5.86 | 8.6 | – |
| 1.26 | CCn1nc(Nc2ccc(F)cc2)c2cc(S(=O)(=O)N3CCC(O)CC3)ccc21 | > 100 | > 79 | – |
| 1.28 | O=S(=O)(c1ccc2[nH]nc(Nc3ccc(F)c(Cl)c3)c2c1)N1CCC(O)CC1 | 24 | 18.8 | – |
| – | Cc1cc(Nc2nn(C3CC3)c3cnc(S(=O)(=O)N4CCC(OC(=O)CN(C)C)CC4)cc23)ccc1F | – | – | solubility [8]: 710 µg/mL (≈ 1340 µM) |
| > 10 | N#Cc1cc(Nc2nn(C3CC3)c3ccc(S(=O)(=O)N4CCC(O)CC4)cc23)ccc1F | – | – | – |
| 0.032 | Cc1cc(Nc2nn(C3CC3)c3ccc(S(=O)(=O)N4CCC(O)CC4)cc23)ccc1F | 11 | 343 | – |
| 0.12 | O=S(=O)(c1ccc2c(c1)c(Nc1ccc(F)c(F)c1)nn2C1CC1)N1CCC(O)CC1 | 75 | 625 | – |
| 0.25 | O=S(=O)(c1ccc2c(c1)c(Nc1ccc(F)cc1)nn2C1CC1)N1CCC2(CC1)OCCO2 | > 100 | > 400 | – |

| SMILES | EC50 (Hepatitis B virus [1]) [µM] | CC50 [2] [µM] | selectivity ratio at 144 h [3] | further results |
| --- | --- | --- | --- | --- |
| C=C1[C@H](CO)[C@@H](O)C[C@@H]1n1cnc2c(=O)[nH]c(N)nc21 | 0.011 | – | – | EC50 (Hepatitis B virus [4]): > 10 µM; CC50 [5]: 42.1 µM; EC50 (Hepatitis B virus [6]): > 10 µM |
| C[C@H](Cn1cnc2c(N)ncnc21)OCP(=O)(O)O [TENOFOVIR ANHYDROUS] | 0.01 | – | – | EC50 (Hepatitis B virus [4]): 0.84 µM; CC50 [5]: 15 µM; EC50 (Hepatitis B virus [6]): 2.52 µM |
